The record followed here is ChEMBL document CHEMBL4007402 (J Med Chem, 2017).

By GI50 is commonly meant the concentration at which growth is held to half of that of the control. In general, IC50 refers to the concentration at which inhibition is half-maximal.

The target in data set [1] is Tyrosine-protein kinase ABL1 (Homo sapiens) (UniProt P00519). As to the kind of experiment: Inhibition of recombinant TEL-fused ABL (unknown origin) expressed in mouse BAF3 cells assessed as growth inhibition after 72 hrs by CellTiter-Glo or CCK-8 assay. The class given is cell-based. A digest of the protocol: (§1)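 Isogenic murine BaF3 cells transformed with TEL-fused kinases, whose proliferation depends on the fused kinase, were used. Parental BaF3 cells served as the general selectivity counter-screen. The anti-proliferative read-out was reported as GI50.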
For orientation: Cellular ATP, detected with luciferase, serves as a proxy for viable cell number.

Data set [2] deals with Platelet-derived growth factor receptor beta (Homo sapiens) (UniProt P09619). Put plainly: Inhibition of recombinant TEL-fused PDGFR-beta (unknown origin) expressed in mouse BAF3 cells assessed as growth inhibition after 72 hrs by CellTiter-Glo or CCK-8 assay. It counts as cell-based. A digest of the protocol: as §1
The nature of data set [3]: Growth inhibition of mouse BAF3 cells after 72 hrs by CellTiter-Glo or CCK-8 assay. The class given is cell-based. An outline of the steps:
as §1

Data set [4] has as its target Platelet-derived growth factor receptor alpha (Homo sapiens) (UniProt P16234). As to the kind of experiment: Inhibition of recombinant TEL-fused PDGFR-alpha (unknown origin) expressed in mouse BAF3 cells assessed as growth inhibition after 72 hrs by CellTiter-Glo or CCK-8 assay. The class given is cell-based. A digest of the protocol: as §1
In data set [5] the target is T1, Cytoplasmic tyrosine-protein kinase BMX (Homo sapiens) (UniProt P51813).
T1 sequence (whole entry): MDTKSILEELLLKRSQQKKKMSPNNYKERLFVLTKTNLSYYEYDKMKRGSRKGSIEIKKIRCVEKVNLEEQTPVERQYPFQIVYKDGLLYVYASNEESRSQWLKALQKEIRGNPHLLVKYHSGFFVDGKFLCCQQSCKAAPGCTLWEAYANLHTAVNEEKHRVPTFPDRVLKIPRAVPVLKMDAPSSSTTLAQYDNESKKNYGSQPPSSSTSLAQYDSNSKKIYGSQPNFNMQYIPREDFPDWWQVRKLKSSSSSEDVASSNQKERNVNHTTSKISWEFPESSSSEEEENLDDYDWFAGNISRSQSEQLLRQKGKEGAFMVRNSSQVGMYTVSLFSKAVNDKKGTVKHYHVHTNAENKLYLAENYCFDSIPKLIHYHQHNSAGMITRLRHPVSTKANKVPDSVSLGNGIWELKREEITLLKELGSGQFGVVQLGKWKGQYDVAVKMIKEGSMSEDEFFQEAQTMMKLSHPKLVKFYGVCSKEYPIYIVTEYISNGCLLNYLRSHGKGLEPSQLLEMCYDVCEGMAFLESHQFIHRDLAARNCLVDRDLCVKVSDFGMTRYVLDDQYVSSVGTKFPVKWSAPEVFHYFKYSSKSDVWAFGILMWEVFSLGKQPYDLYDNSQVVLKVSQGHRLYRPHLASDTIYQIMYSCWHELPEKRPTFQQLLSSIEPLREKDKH

Data set [6] deals with Mitogen-activated protein kinase 14 (Homo sapiens, UniProt Q16539). As to the kind of experiment: Inhibition of full-length recombinant human GST-tagged p38alpha expressed in Escherichia coli by Z'-LYTE assay.
For data set [7], the target named is Tyrosine-protein kinase BTK (Homo sapiens, UniProt Q06187). As to the kind of experiment: Inhibition of full-length recombinant human His-tagged BTK expressed in baculovirus expression system using Poly(4:1 Glu, Tyr) as substrate after 1 hr by ADP-Glo kinase assay. A general note: ADP-Glo turns the ADP formed in a reaction into a luminescent signal.
The target of data set [8] is Epithelial discoidin domain-containing receptor 1 (Homo sapiens, UniProt Q08345). As to the kind of experiment: Inhibition of human GST-tagged DDR1 catalytic domain expressed in baculovirus expression system by LanthaScreen assay. On the technique in general: Time-resolved FRET reads energy transfer from a long-lived donor to a nearby acceptor.
Data set [9] deals with Receptor-type tyrosine-protein kinase FLT3 (Homo sapiens) (UniProt P36888). As to the kind of experiment: Inhibition of recombinant TEL-fused FLT3 (unknown origin) expressed in mouse BAF3 cells assessed as growth inhibition after 72 hrs by CellTiter-Glo or CCK-8 assay. It counts as cell-based. A digest of the protocol: as §1
Data set [10] concerns the target Mast/stem cell growth factor receptor Kit (Homo sapiens) (UniProt P10721). Put plainly: Inhibition of recombinant TEL-fused c-KIT (unknown origin) expressed in mouse BAF3 cells assessed as growth inhibition after 72 hrs by CellTiter-Glo or CCK-8 assay. The class given is cell-based. An outline of the steps: as §1
The target of data set [11] is T2, Tyrosine-protein kinase JAK3 (Homo sapiens) (UniProt P52333).
T2 sequence (whole entry): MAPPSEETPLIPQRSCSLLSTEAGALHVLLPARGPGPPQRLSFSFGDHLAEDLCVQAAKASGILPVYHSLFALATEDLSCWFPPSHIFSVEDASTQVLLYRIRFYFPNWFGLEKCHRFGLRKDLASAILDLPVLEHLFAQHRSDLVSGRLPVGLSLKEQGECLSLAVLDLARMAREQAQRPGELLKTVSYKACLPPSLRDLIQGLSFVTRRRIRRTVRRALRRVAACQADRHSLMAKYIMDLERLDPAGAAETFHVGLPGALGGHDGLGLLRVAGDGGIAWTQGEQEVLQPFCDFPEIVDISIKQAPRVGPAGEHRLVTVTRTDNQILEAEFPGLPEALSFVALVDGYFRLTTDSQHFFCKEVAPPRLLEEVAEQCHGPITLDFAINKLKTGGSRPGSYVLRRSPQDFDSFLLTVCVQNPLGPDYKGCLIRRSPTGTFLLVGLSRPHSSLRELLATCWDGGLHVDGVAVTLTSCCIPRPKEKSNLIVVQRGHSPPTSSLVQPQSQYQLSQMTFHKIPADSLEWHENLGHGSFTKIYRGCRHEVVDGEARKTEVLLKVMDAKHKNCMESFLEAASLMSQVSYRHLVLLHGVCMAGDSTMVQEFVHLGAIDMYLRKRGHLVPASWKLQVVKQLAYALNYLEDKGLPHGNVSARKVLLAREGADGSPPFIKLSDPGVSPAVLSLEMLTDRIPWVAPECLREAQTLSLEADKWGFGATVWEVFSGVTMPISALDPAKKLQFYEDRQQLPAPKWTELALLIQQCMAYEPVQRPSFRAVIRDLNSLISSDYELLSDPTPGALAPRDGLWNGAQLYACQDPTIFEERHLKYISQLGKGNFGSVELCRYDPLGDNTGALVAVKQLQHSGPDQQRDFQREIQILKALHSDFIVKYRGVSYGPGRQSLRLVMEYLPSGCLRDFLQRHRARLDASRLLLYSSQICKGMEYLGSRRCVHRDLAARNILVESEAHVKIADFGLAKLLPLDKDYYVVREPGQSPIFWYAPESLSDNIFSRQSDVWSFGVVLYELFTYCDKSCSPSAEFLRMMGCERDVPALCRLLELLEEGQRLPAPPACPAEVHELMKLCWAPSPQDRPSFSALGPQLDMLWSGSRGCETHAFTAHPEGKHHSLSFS
Put plainly: Inhibition of recombinant TEL-fused JAK3 (unknown origin) expressed in mouse BAF3 cells assessed as growth inhibition after 72 hrs by CellTiter-Glo or CCK-8 assay. It counts as cell-based. An outline of the steps:
as §1

In data set [12] the target is Epidermal growth factor receptor (Homo sapiens) (UniProt P00533). Put plainly: Inhibition of recombinant TEL-fused EGFR (unknown origin) expressed in mouse BAF3 cells assessed as growth inhibition after 72 hrs by CellTiter-Glo or CCK-8 assay. The class given is cell-based. A digest of the protocol:
as §1

Data set [13] deals with Tyrosine-protein kinase Blk (Homo sapiens) (UniProt P51451). Put plainly: Inhibition of recombinant TEL-fused BLK (unknown origin) expressed in mouse BAF3 cells assessed as growth inhibition after 72 hrs by CellTiter-Glo or CCK-8 assay. It counts as cell-based. A digest of the protocol: as §1

The structures appear in SMILES notation.

Chain of Mast/stem cell growth factor receptor Kit (Homo sapiens) (P10721 whole entry, the tested form may be a part): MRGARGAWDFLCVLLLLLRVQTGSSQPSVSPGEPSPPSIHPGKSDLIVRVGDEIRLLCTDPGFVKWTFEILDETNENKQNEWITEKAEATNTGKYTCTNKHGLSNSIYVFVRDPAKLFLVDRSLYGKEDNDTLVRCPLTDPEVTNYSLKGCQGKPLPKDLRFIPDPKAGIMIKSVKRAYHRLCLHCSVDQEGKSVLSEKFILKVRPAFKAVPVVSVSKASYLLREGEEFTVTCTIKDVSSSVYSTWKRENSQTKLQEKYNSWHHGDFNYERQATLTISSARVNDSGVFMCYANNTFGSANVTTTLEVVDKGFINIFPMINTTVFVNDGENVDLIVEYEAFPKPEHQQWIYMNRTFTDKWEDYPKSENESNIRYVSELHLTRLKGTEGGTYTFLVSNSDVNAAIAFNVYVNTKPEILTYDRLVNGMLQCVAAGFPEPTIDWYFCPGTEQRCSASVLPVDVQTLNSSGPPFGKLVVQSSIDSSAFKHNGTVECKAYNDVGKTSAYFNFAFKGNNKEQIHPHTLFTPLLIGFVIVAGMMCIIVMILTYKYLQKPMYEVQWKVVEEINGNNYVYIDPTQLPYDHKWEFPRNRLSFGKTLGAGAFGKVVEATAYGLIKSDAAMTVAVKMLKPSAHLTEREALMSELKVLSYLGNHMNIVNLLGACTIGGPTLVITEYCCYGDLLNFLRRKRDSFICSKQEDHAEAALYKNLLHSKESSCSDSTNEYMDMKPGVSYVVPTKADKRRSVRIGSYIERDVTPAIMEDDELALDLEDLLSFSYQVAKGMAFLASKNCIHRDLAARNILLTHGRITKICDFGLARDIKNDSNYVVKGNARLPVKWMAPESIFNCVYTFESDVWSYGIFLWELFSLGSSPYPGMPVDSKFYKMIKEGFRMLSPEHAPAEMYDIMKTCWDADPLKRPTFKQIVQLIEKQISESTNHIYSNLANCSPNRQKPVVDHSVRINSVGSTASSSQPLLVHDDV
Chain of Platelet-derived growth factor receptor alpha (Homo sapiens) (P16234 whole entry, the tested form may be a part): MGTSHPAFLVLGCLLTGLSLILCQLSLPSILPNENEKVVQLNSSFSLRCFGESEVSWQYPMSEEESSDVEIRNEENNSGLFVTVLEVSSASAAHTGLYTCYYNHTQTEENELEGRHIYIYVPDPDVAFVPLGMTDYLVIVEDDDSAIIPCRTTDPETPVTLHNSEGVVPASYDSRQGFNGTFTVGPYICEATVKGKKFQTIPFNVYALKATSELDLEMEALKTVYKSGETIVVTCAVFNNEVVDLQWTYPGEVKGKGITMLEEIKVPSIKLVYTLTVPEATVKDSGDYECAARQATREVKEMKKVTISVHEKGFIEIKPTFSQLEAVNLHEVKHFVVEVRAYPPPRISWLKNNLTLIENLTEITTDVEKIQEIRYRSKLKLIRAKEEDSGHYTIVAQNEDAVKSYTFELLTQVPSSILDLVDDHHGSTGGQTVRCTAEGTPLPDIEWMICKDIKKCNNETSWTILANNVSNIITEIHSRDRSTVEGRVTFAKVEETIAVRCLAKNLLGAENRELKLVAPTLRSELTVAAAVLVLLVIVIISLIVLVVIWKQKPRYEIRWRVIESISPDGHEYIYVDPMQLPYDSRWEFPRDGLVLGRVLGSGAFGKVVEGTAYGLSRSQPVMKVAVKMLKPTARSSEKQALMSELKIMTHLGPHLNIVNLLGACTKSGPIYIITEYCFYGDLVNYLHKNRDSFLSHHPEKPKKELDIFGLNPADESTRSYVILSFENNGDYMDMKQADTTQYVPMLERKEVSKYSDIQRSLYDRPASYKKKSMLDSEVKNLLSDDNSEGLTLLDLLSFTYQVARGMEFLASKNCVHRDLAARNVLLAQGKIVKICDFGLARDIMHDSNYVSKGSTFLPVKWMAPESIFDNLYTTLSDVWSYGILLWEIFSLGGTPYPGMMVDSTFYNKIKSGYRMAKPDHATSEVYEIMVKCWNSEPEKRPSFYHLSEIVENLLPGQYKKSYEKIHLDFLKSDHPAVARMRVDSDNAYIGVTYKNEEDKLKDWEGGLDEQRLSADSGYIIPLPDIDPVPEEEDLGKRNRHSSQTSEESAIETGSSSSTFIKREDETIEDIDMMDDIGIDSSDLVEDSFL
Chain of Epidermal growth factor receptor (Homo sapiens) (P00533 whole entry, the tested form may be a part): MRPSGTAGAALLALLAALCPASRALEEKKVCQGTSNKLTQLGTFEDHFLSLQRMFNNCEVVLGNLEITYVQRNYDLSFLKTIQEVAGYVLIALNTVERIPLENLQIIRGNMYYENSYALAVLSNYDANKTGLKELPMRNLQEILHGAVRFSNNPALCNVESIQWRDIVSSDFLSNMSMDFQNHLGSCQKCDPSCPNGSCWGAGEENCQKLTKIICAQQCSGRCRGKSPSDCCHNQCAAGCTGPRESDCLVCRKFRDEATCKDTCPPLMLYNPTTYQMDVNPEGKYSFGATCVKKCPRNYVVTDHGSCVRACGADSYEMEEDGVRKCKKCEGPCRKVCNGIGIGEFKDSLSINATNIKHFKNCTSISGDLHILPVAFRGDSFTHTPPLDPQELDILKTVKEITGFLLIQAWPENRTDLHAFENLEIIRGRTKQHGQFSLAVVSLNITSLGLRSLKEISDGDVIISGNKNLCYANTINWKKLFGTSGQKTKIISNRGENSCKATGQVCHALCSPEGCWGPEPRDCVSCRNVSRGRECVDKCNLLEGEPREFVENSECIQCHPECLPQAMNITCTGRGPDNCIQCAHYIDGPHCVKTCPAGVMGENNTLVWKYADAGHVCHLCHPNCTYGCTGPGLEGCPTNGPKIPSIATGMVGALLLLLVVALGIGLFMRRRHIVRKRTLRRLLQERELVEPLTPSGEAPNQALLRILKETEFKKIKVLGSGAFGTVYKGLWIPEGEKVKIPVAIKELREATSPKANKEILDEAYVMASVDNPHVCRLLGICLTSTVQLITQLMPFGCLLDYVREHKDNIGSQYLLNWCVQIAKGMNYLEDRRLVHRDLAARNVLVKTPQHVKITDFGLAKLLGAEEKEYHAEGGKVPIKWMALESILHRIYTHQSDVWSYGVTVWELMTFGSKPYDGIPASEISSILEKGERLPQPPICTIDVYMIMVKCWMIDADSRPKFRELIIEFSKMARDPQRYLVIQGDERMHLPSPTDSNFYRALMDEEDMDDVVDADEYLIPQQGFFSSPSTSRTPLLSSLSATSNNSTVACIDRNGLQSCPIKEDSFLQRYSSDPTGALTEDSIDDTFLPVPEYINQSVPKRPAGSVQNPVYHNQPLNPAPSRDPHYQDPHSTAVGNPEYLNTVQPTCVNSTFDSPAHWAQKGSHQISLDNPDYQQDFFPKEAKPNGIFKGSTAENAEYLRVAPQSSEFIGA
Chain of Platelet-derived growth factor receptor beta (Homo sapiens) (P09619 whole entry, the tested form may be a part): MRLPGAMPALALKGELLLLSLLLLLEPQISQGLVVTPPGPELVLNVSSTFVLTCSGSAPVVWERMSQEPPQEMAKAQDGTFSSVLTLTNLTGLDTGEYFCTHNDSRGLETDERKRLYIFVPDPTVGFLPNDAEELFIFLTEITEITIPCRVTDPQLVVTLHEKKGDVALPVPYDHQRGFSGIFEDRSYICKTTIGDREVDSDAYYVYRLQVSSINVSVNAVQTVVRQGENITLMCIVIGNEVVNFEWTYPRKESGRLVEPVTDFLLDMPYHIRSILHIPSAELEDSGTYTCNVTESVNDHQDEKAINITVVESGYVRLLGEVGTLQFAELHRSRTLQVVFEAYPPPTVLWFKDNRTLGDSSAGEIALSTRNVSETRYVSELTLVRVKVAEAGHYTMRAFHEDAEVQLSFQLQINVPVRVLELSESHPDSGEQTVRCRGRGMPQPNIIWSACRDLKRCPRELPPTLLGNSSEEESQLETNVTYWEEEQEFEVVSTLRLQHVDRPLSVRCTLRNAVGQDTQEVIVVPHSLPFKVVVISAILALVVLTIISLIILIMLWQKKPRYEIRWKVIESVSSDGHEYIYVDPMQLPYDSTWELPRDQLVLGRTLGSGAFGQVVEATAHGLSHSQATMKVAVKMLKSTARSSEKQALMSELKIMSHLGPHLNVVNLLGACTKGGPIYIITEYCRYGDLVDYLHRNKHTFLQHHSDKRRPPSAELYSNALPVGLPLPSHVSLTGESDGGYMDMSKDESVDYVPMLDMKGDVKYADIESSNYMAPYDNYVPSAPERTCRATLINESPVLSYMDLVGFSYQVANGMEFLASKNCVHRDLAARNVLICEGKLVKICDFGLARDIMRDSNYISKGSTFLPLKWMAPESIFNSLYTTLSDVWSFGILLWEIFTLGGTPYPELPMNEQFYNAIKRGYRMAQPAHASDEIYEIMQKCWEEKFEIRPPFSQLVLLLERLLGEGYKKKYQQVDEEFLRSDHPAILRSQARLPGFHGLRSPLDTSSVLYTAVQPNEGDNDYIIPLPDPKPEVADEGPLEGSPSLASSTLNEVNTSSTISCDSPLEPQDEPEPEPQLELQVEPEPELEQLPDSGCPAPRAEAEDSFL
Chain of Tyrosine-protein kinase Blk (Homo sapiens) (P51451 2-505 limits assumed): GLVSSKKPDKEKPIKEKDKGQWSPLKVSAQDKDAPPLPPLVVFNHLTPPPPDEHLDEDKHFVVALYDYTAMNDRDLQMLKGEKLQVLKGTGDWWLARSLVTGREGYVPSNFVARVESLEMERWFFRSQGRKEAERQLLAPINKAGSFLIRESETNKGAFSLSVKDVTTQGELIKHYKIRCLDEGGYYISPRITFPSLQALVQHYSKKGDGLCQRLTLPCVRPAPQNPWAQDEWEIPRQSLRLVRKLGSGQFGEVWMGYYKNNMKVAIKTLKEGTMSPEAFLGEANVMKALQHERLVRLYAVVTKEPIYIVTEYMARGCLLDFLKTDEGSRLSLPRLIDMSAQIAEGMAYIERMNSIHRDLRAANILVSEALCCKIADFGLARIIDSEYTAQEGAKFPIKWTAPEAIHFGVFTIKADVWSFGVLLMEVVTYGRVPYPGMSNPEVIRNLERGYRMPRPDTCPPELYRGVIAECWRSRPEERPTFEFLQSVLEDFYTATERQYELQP

For `CCC(=O)Nc1cc(Nc2ncc(C(=O)Nc3cc(NC(=O)c4cc(OC)c(OC)c(OC)c4)ccc3C)c(NC)n2)ccc1C`, the GI50 in data set [1] is 2510 nM; in [2], 790 nM; in data set [4], 370 nM; in data set [5] it was 610 nM; in data set [9], above 10000 nM; in [10] it was 2800 nM. For the same molecule, the GI50 in [11] and in data set [12] was above 10000 nM in each case. Also, in data set [3], the GI50 at 72 h was above 10000 nM. Further, the figures for the IC50 in data set [6], in data set [7] and in data set [8] were 89 nM, above 10000 nM and 212 nM, respectively.
For the molecule `C=CC(=O)Nc1cc(Nc2ncc(C(=O)Nc3cc(NC(=O)c4cccc(C(F)(F)F)c4)ccc3C)c(NC)n2)ccc1C`, the GI50 in data set [1] was 118 nM; in data set [2], 130 nM; in [4], 99 nM; in data set [5], 13 nM; in data set [9], above 10000 nM; in data set [10], 380 nM. The figures for the GI50 in [11], in data set [13] and in data set [12] were above 10000 nM, 5900 nM and above 10000 nM, respectively. In [3], this molecule registered a GI50 at 72 h above 10000 nM.
`CCC(=O)Nc1cc(Nc2ncc(C(=O)Nc3cc(NC(=O)c4cccc(C(F)(F)F)c4)ccc3C)c(NC)n2)ccc1C`: the GI50 in [1] was 44 nM; in data set [2], 59 nM; in data set [4], 45 nM; in data set [5] it was 85 nM; in data set [9], 8600 nM; in data set [10] it was 170 nM. Also, the 50% growth inhibitory concentration (GI50) in [11] was 8300 nM; in [13], 6500 nM; in [12], above 10000 nM. This molecule also showed a GI50 at 72 h in data set [3] above 10000 nM.
